Laboratory results published in ChEMBL document CHEMBL1147844, “Acridone derivatives: design, synthesis, and inhibition of breast cancer resistance protein ABCG2” (Bioorg Med Chem, 2007).
pIC50: −log10 of the molar value.

What was measured:
[1] = target: T1, Broad substrate specificity ATP-binding cassette transporter ABCG2 (Homo sapiens, UniProt Q9UNQ0); assay: Inhibition of ABCG2 expressed in HEK293 cells assessed as mitoxantrone-mediated efflux by flow cytometry; assay type: cell-based
T1 sequence (Q9UNQ0 whole entry): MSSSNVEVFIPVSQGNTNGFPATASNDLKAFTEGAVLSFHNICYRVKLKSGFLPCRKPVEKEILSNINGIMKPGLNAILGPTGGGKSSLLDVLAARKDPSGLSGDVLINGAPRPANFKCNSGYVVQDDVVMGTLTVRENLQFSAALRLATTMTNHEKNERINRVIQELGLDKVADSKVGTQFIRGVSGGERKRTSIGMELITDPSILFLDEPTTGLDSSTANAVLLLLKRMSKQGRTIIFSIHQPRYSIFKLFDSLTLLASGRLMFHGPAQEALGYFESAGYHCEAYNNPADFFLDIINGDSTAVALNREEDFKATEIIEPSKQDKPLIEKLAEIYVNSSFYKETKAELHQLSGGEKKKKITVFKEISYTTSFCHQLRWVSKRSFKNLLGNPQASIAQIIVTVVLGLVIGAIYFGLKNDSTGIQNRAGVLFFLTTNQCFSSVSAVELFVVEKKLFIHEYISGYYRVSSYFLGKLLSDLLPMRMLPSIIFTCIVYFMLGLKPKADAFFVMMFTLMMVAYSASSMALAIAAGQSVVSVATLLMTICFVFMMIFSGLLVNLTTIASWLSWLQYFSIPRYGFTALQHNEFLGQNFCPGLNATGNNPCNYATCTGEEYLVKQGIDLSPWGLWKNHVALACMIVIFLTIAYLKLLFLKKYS
Procedure, shortened: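 HEK-293 cells transfected with human wild-type (R482) ABCG2, or empty-vector control cells, loaded with 5 µmol/L mitoxantrone for 30 min at 37 °C with or without a range of inhibitor concentrations (DMSO, 0.5% final). Cells washed in PBS, then kept 1 h in substrate-free medium with the same inhibitor level. Intracellular fluorescence read by flow cytometry. 100% = control minus ABCG2-cell mean fluorescence without inhibitor. IC50 derived.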

[2] = target: T1, Broad substrate specificity ATP-binding cassette transporter ABCG2; assay: Inhibition of ABCG2 expressed in HEK293 cells assessed as mitoxantrone-mediated efflux by flow cytometry relative to GF120918; assay type: cell-based; set-up: concentration or dose not given beside the values

SMILES | pIC50 [1] | Inhibition [2]
O=c1c2ccccc2[nH]c2cccc(O)c12 | < 4.70 | –
COc1ccc2[nH]c3ccccc3c(=O)c2c1 | 5.32 | 66%
O=c1c2ccccc2[nH]c2cc(C(F)(F)F)cc(O)c12 | < 4.70 | –
O=c1c2ccccc2[nH]c2ccc(O)cc12 | < 4.70 | –
COc1ccc(CCNC(=O)c2cccc3c(=O)c4ccc(OC)cc4[nH]c23)cc1 | 6.25 | 112.3%
COc1cc2c(cc1OC)CN(CCc1ccc(NC(=O)c3cccc4c(=O)c5cccc(OC)c5[nH]c34)cc1)CC2 | – | 100%
COc1cccc2[nH]c3ccccc3c(=O)c12 | 5.20 | 74%
COc1cc(C(F)(F)F)cc2[nH]c3ccccc3c(=O)c12 | 6.11 | 81%
COc1cc(OC)c2c(=O)c3ccccc3[nH]c2c1 | 5.10 | 65%
COc1ccc(CCNC(=O)c2cccc3c(=O)c4ccccc4[nH]c23)cc1OC | 6.35 | 90.2%
COc1ccc2c(=O)c3cccc(C(=O)NCCc4ccc(OC)c(OC)c4)c3[nH]c2c1 | 5.86 | 94.9%
COc1ccc(CCNC(=O)c2cccc3c(=O)c4ccccc4[nH]c23)cc1 | 6.46 | 71.3%
COc1ccc2[nH]c3ccccc3c(=O)c2c1OC | < 4.70 | –
COc1cc(O)c2c(=O)c3ccccc3[nH]c2c1 | < 4.70 | –
